Source: ChEMBL document CHEMBL1799956, “Convergent synthesis and biological evaluation of 2-amino-4-(3',4',5'-trimethoxyphenyl)-5-aryl thiazoles as microtubule targeting agents” (J Med Chem, 2011)
Calls of active or inactive are those of the source. The calls are words filed in the database; no cut-off is given here.

How the values were obtained:
[1] = tested on: HeLa; assay: Induction of morphological changes in human HeLa cells assessed as effect on arrangement and amount of F-actin at 100 nM after 24 hrs using phalloidintetramethylrhodamine B isothiocyanate staining by microscopy; type: functional, cell-based
Method in brief: (§1)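 HeLa cells were incubated with compound for 24 h. F-actin was stained with a phalloidin–tetramethylrhodamine B isothiocyanate conjugate and nuclei were counterstained with DAPI. Cells were then examined by fluorescence microscopy.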

[2] = tested on: HeLa; assay: Induction of apoptosis in human HeLa cells assessed activation of caspase 2 at 10 to 100 nM after 24 hrs by Western blot analysis
[3] = tested on: LoVo; assay: Antiproliferative activity against human doxorubicin-resistant LoVo cells overexpressing P-gp assessed as growth inhibition after 72 hrs by MTT assay; type: functional, cell-based
[4] = molecular target: T1, Tubulin (Homo sapiens) (UniProt P68371+Q9H4B7+P0DPH7+P68366+Q13509+Q71U36+P04350+Q3ZCM7+P07437+P68363+Q9BQE3+Q6PEY2+Q13885+Q9BVA1+Q9BUF5); assay: Induction of microtubule disassembly with spherical morphology in human HeLa cells at 10 nM after 48 hrs using DAPI-staining by fluorescence microscopy; type: cell-based
Method in brief: (§2)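 HeLa cells were exposed to 10 or 100 nM compound for 24 or 48 h, then fixed. Microtubules were stained with FITC-conjugated anti-β-tubulin antibody and imaged by confocal/fluorescence microscopy at 60× magnification.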

[5] = tested on: HeLa; assay: Induction of apoptosis in human HeLa cells assessed activation of caspase 2 at 10 to 100 nM after 48 hrs by Western blot analysis
[6] = tested on: Jurkat; assay: Induction of apoptosis in human Jurkat cells assessed as DNA condensation at 10 uM after 24 to 48 hrs using Giemsa's staining by microscopic analysis; type: functional, cell-based
Method in brief: (§3)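 Giemsa staining, then light-microscope examination of cell morphology. HeLa and Jurkat cells were exposed to compound for 24 and 48 h. Magnification 60×.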

[7] = tested on: HeLa; assay: Induction of apoptosis in human HeLa cells assessed as abnormal mitotic figures at 100 uM after 24 to 48 hrs using Giemsa's staining by microscopic analysis; type: functional, cell-based
Method in brief: (§4)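 HeLa treated 48 h, Giemsa stained and examined by light microscopy at 60× magnification.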

[8] = tested on: Jurkat; assay: Induction of apoptosis in human Jurkat cells assessed as abnormal mitotic figures at 10 uM after 24 to 48 hrs using Giemsa's staining by microscopic analysis; type: functional, cell-based; method in brief: as §3
[9] = tested on: MCF7; assay: Antiproliferative activity against human MCF7 cells assessed as growth inhibition after 72 hrs by MTT assay; type: functional, cell-based; conditions: MCF7, 72 h
[10] = tested on: HeLa; assay: Induction of apoptosis in human HeLa cells assessed as increase in mitochondrial ROS production at 100 nM after 48 hrs using H2DCFDA staining by flow cytometry; type: functional, cell-based
[11] = tested on: HeLa; assay: Cell cycle arrest in human HeLa cells assessed as decrease of cell population at S phase at 1 to 100 nM after 48 hrs using propidium iodide staining by flow cytometry; type: functional, cell-based
[12] = tested on: Jurkat; assay: Induction of apoptosis in human Jurkat cells assessed as abnormal mitotic figures at 100 uM after 24 to 48 hrs using Giemsa's staining by microscopic analysis; type: functional, cell-based; method in brief: as §3
[13] = tested on: HeLa; assay: Induction of apoptosis in human HeLa cells assessed as cleavage of PARP at 10 to 100 nM by Western blotting; conditions: TDE = time-dependent effect
[14] = tested on: HeLa; assay: Induction of apoptosis in human HeLa cells assessed as multinucleation at 100 uM after 24 to 48 hrs using Giemsa's staining by microscopic analysis; type: functional, cell-based; method in brief: as §3
[15] = Antiproliferative activity against human vinblastine-resistant CEM/VBL100 cells overexpressing P-gp assessed as growth inhibition after 72 hrs by MTT assay; type: functional, cell-based; conditions: CEM/VBL100, 72 h
[16] = tested on: HeLa; assay: Induction of apoptosis in human HeLa cells assessed as increase in propidium iodide-positive cells after 48 hrs by annexin-V-FITC and propidium iodide staining based flow cytometry; type: functional, cell-based
Method in brief: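 Biparametric flow cytometry after annexin-V immunolabelling plus propidium iodide, separating live, early apoptotic, late apoptotic and necrotic cells; HeLa incubated for 24 or 48 h.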

[17] = tested on: HeLa; assay: Induction of apoptosis in human HeLa cells assessed as DNA condensation at 10 uM after 24 to 48 hrs using Giemsa's staining by microscopic analysis; type: functional, cell-based; method in brief: as §4
[18] = molecular target: T1, Tubulin (Homo sapiens); assay: Induction of microtubule disassembly with spherical morphology in human HeLa cells at 10 nM after 24 hrs using DAPI-staining by fluorescence microscopy; type: cell-based; method in brief: as §2
[19] = tested on: HeLa; assay: Induction of cell cycle arrest at G2/M phase in human HeLa cells assessed as decrease in Cdc25C expression at 100 nM after 48 hrs by Western blot analysis; type: functional, cell-based
Method in brief: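 Immunoblot of HeLa lysates after 24 or 48 h of compound treatment at the indicated concentrations. Probed for cyclin B1, p-Cdc2 Y15 and Cdc25c. Slower-migrating Cdc25c bands were taken as a change in phosphorylation.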

[20] = tested on: HeLa; assay: Cell cycle arrest in human HeLa cells assessed as increase of cell population at G2/M phase at 1 to 100 nM after 48 hrs using propidium iodide staining by flow cytometry; type: functional, cell-based
[21] = tested on: Jurkat; assay: Cell cycle arrest in human Jurkat cells assessed as decrease of cell population at G1 phase at 1 to 100 nM after 24 hrs using propidium iodide staining by flow cytometry; type: functional, cell-based
[22] = tested on: HeLa; assay: Induction of morphological changes in human HeLa cells assessed as appearance of giant interphase with multiple nuclei of different sizes at 10 nM after 24 hrs using phalloidintetramethylrhodamine B isothiocyanate staining by microscopy; type: functional, cell-based; method in brief: as §1
[23] = tested on: Jurkat; assay: Cell cycle arrest in human Jurkat cells assessed as increase of cell population at G2/M phase at 1 to 100 nM after 48 hrs using propidium iodide staining by flow cytometry; type: functional, cell-based
[24] = Inhibition of bovine brain tubulin polymerization after 20 mins by turbidimetric analysis; set-up: species or system Bos taurus
Method in brief: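 Purified tubulin at 10 μM was used for the assembly (polymerization) inhibition assay. IC50 is the concentration inhibiting assembly.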

[25] = tested on: HeLa; assay: Induction of apoptosis in human HeLa cells assessed as increase in mitochondrial ROS production at 100 nM after 48 hrs using hydroethidine staining by flow cytometry; type: functional, cell-based
[26] = tested on: HeLa; assay: Induction of morphological changes in human HeLa cells assessed as effect on arrangement and amount of F-actin at 10 nM after 24 hrs using phalloidintetramethylrhodamine B isothiocyanate staining by microscopy; type: functional, cell-based; method in brief: as §1
[27] = tested on: HeLa; assay: Induction of apoptosis in human HeLa cells assessed as decrease in Bax expression at […] after 24 hrs by Western blot analysis; type: functional, cell-based
Method in brief: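 Treated HeLa whole-cell lysates separated by SDS-PAGE and immunoblotted for PARP cleavage, Bcl-2, Bax, pro-caspase-9 and pro-caspase-2.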

[28] = tested on: CCRF-CEM; assay: Antiproliferative activity against human CEM cells assessed as growth inhibition after 72 hrs by MTT assay; type: functional, cell-based
[29] = tested on: HeLa; assay: Induction of apoptosis in human HeLa cells assessed as increase in cell viability at 100 nM after 48 hrs by flow cytometry in presence of pan-caspase inhibitor z-VAD.fmk; type: functional, cell-based
Method in brief: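 HeLa incubated 48 h with compound at 100 nM with or without z-VAD.fmk (100 μM); viability measured, mean ± SEM of three independent experiments.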

[30] = tested on: Jurkat; assay: Induction of apoptosis in human Jurkat cells assessed as formation of large cytoplasmic vacuoles at 10 uM after 24 to 48 hrs using Giemsa's staining by microscopic analysis; type: functional, cell-based; method in brief: as §3

CCOc1ccc(-c2sc(N)nc2-c2cc(OC)c(OC)c(OC)c2)cc1
Activity [1]: Active
Activity [2]: Active
IC50 [3]: 600 pM
Activity [4]: Active
Activity [5]: Active
Activity [6]: Active
Activity [7]: Active
Activity [8]: Active
IC50 [9]: 44000 pM
Activity [10]: Active
Activity [11]: Active
Activity [12]: Active
Activity [13]: tde
Activity [14]: Active
IC50 [15]: 800 pM
Activity [16]: Active
Activity [17]: Active
Activity [18]: Active
Activity [19]: Active
Activity [20]: Active
Activity [21]: Active
Activity [22]: Active
Activity [23]: Active
IC50 [24]: 610000 pM
Activity [25]: Active
Activity [26]: Active
Activity [27]: inactive
IC50 [28]: 900 pM
Activity [29]: inactive
Activity [30]: Active
